Residues, ends and D or L forms follow the SMILES beside them. *: point of attachment. Cbz = O=C(OCc1ccccc1)*
Legend:
A549 = assay: Cytostatic activity against human A549 cells after […] by MTT assay; format: functional, cell-based
Outline: (§1)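 MTT viability in human tumor lines exposed to a concentration series for 48 h. Adherent cells were allowed to attach for 12 h before dosing. Suspension cells were seeded immediately before dosing at (1–2) × 10^5 cells/mL. DMSO wells served as negative control and DDP (cisplatin) as positive control. IC50 was calculated from viability.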

SMMC-7721 = assay: Cytostatic activity against human SMMC7721 cells after […] by MTT assay; format: functional, cell-based; outline: as §1
[1] = Therapeutic index, ratio of CC50 for human C8166 cells to EC50 for Human immunodeficiency virus 1 3B infected in human C8166 cells; format: cell-based; conditions: read-out: Ratio CC50/EC50
Outline: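 Ratio of CC50 (MTT viability of uninfected C8166 cells, 3 days, 37 C) to EC50 (syncytium counts in HIV-1 IIIB-infected C8166 cells, 3 days, 37 C).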

HL-60 = assay: Cytostatic activity against human HL60 cells after […] by MTT assay; format: functional, cell-based; outline: as §1
[2] = tested on: Human immunodeficiency virus 1; assay: Antiviral activity against Human immunodeficiency virus 1 3B infected in human C8166 cells assessed as numbers of syncytia after 3 days by syncytium counting; conditions: C8166, 72 h
MCF7 = assay: Cytostatic activity against human MCF7 cells after […] by MTT assay; format: functional, cell-based; outline: as §1
RAW264.7 = assay: Antiinflammatory against mouse RAW264.7 cells assessed as inhibition of LPS-induced nitric oxide production; format: functional, cell-based
Outline: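 Nitric oxide production was measured in LPS-stimulated RAW 264.7 macrophages, with DMSO wells as negative control and MG-132 as positive control. IC50 was derived.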

SW480 = assay: Cytostatic activity against human SW480 cells after […] by MTT assay; format: functional, cell-based; outline: as §1
[3] = Cytotoxicity against human C8166 cells after 3 days by MTT assay; format: cell-based
Outline: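 C8166 cells were seeded in triplicate with or without a concentration series and held at 37 C for 3 days, with compound-free wells as negative control. Viable cells were quantified by MTT absorbance at 595/630 nm. CC50, the 50% reduction in viable cells, was taken from the dose–response curve.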

[4] = tested on: Human immunodeficiency virus 1; assay: Antiviral activity against Human immunodeficiency virus 1 3B infected in human C8166 cells assessed as numbers of syncytia after 3 days by MTT assay; format: functional, organism-based; conditions: C8166, 72 h
Outline: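 Compounds at various concentrations were added to C8166 cells (8 × 10^5/mL) infected with HIV-1 IIIB and incubated at 37 C for 3 days. The cytopathic effect was scored by counting syncytia, with AZT as positive control. EC50 came from the percentage of syncytial cells relative to the infected untreated control.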

In the case of C=C1CC[C@H]2[C@@H]([C@@H]3[C@@H]1CC[C@@]3(C)O)C2(C)C, the IC50 (A549) is reported as > 64.4 µM, the IC50 (SMMC-7721) is reported as > 64.4 µM and the selectivity ratio [1] is reported as 1.6. For the same compound, the IC50 (HL-60) was > 64.4 µM, the EC50 [2] was 104 µM and the IC50 (MCF7) was > 64.4 µM. For the same compound, the IC50 (RAW264.7) was > 64.4 µM, the IC50 (SW480) was > 64.4 µM and the CC50 at 72 h [3] was 170 µM.
With C=C1CC[C@@H](O)[C@@]2(C)CC[C@H](C(C)C)[C@@H](O)[C@H]12 the IC50 (A549) was 41.6 µM, the IC50 (SMMC-7721) was 32.4 µM and the selectivity ratio [1] was 2.1. For the same compound, the IC50 (HL-60) was 31.1 µM, the EC50 [2] was 31.9 µM and the IC50 (MCF7) was 35.3 µM. For the same compound, the IC50 (RAW264.7) was 28.1 µM, the IC50 (SW480) was 37 µM and the CC50 at 72 h [3] was 68.1 µM.
For C=C1CC[C@@H](O)[C@]2(C)CC[C@H](CC(C)(C)O)[C@@H]12, the IC50 (A549) was > 64.4 µM, the IC50 (SMMC-7721) was > 64.4 µM and the IC50 (HL-60) was > 64.4 µM. For the same compound, the EC50 [2] was > 420 µM, the IC50 (MCF7) was > 64.4 µM and the IC50 (RAW264.7) was > 64.4 µM. For the same compound, the IC50 (SW480) was > 64.4 µM and the CC50 at 72 h [3] was > 420 µM.
With CC(=O)/C=C/[C@@]1(O)C(C)=CC(=O)CC1(C)C the IC50 (A549) was > 64.4 µM, the IC50 (SMMC-7721) was > 64.4 µM and the IC50 (HL-60) was > 64.4 µM. The EC50 [2] was > 450 µM, the IC50 (MCF7) was > 64.4 µM and the IC50 (RAW264.7) was > 64.4 µM. The IC50 (SW480) was > 64.4 µM and the CC50 at 72 h [3] was > 450 µM.
In the case of C=C1CC[C@H](O)[C@@]2(C)CC[C@@H]([C@@H](O)C(C)C)[C@H]12, the IC50 (A549) is reported as > 64.4 µM, the IC50 (SMMC-7721) is reported as > 64.4 µM and the selectivity ratio [1] is reported as 2.4. The IC50 (HL-60) was > 64.4 µM, the EC50 [2] was 167 µM and the IC50 (MCF7) was > 64.4 µM. The IC50 (RAW264.7) was > 64.4 µM, the IC50 (SW480) was > 64.4 µM and the CC50 at 72 h [3] was 398 µM.
For C=C1CC[C@@H](O)[C@]2(C)CC[C@@](O)(C(C)C)C[C@@H]12, the IC50 (A549) was > 64.4 µM, the IC50 (SMMC-7721) was > 64.4 µM and the IC50 (HL-60) was > 64.4 µM. For the same compound, the EC50 [2] was > 420 µM, the IC50 (MCF7) was > 64.4 µM and the IC50 (RAW264.7) was > 64.4 µM. For the same compound, the IC50 (SW480) was > 64.4 µM and the CC50 at 72 h [3] was > 420 µM.
With CC(=O)C=C=C1C(C)(C)C[C@H](O)C[C@@]1(C)O[C@@H]1O[C@H](CO)[C@@H](O)[C@H](O)[C@H]1O [CITROSIDE B] the IC50 (A549) was > 64.4 µM, the IC50 (SMMC-7721) was > 64.4 µM and the IC50 (HL-60) was > 64.4 µM. The EC50 [2] was > 259 µM, the IC50 (MCF7) was > 64.4 µM and the IC50 (RAW264.7) was > 64.4 µM. For the same compound, the IC50 (SW480) was > 64.4 µM and the CC50 at 72 h [3] was > 259 µM.
With C=C(C)[C@@H]1CC[C@@]2(C)[C@H](O)CC[C@@](C)(O)[C@@H]2C1 [CYPERUSOL C] the IC50 (A549) was > 64.4 µM, the IC50 (SMMC-7721) was > 64.4 µM and the selectivity ratio [1] was > 2.8. For the same compound, the IC50 (HL-60) was > 64.4 µM, the EC50 [2] was 150 µM and the IC50 (MCF7) was > 64.4 µM. The IC50 (RAW264.7) was > 64.4 µM, the IC50 (SW480) was > 64.4 µM and the CC50 at 72 h [3] was > 420 µM.
For CC(C)C1=C[C@@H]2[C@H](CC[C@@]2(C)O)[C@@](C)(O)CC1 [GUAIANEDIOL], the IC50 (A549) was > 64.4 µM, the IC50 (SMMC-7721) was > 64.4 µM and the IC50 (HL-60) was > 64.4 µM. The EC50 [2] was > 420 µM, the IC50 (MCF7) was > 64.4 µM and the IC50 (RAW264.7) was > 64.4 µM. For the same compound, the IC50 (SW480) was > 64.4 µM and the CC50 at 72 h [3] was > 420 µM.
CC(C)C[C@@H](C=O)NC(=O)[C@H](CC(C)C)NC(=O)[C@H](CC(C)C)NC(=O)OCc1ccccc1 [MG-132] (Cbz-Leu-Leu-Leu-aldehyde) gave an IC50 (RAW264.7) of 0.439 µM.
With C[C@H](/C=C/[C@]12O[C@@]1(C)C[C@@H](O)CC2(C)C)O[C@@H]1O[C@H](CO)[C@@H](O)[C@H](O)[C@H]1O [PHLOMUROSIDE] the IC50 (A549) was > 64.4 µM, the IC50 (SMMC-7721) was > 64.4 µM and the IC50 (HL-60) was > 64.4 µM. The EC50 [2] was > 258 µM, the IC50 (MCF7) was > 64.4 µM and the IC50 (RAW264.7) was > 64.4 µM. The IC50 (SW480) was > 64.4 µM and the CC50 at 72 h [3] was > 258 µM.
In the case of CC(C)[C@H]1CC[C@@]2(C)[C@@H]1[C@H]1O[C@@H]2CC[C@@H]1C(=O)O [SANICULAMOID A1], the IC50 (A549) is reported as > 64.4 µM, the IC50 (SMMC-7721) is reported as > 64.4 µM and the selectivity ratio [1] is reported as 1.2. For the same compound, the IC50 (HL-60) was > 64.4 µM, the EC50 [2] was 162 µM and the IC50 (MCF7) was > 64.4 µM. For the same compound, the IC50 (RAW264.7) was > 64.4 µM, the IC50 (SW480) was > 64.4 µM and the CC50 at 72 h [3] was 195 µM.
With CC(C)[C@H]1CC[C@@]2(C)[C@@H]1[C@@H]1O[C@]1(CO)CC[C@@H]2O [SANICULAMOID B] the IC50 (A549) was > 64.4 µM, the IC50 (SMMC-7721) was > 64.4 µM and the selectivity ratio [1] was 2.9. The IC50 (HL-60) was > 64.4 µM, the EC50 [2] was 126 µM and the IC50 (MCF7) was > 64.4 µM. The IC50 (RAW264.7) was > 64.4 µM, the IC50 (SW480) was > 64.4 µM and the CC50 at 72 h [3] was 358 µM.
In the case of CC(C)(O)[C@H]1C[C@H]2[C@H](CC[C@@]2(C)O)[C@](C)(O)C[C@@H]1O [SANICULAMOID C], the IC50 (A549) is reported as > 64.4 µM, the IC50 (SMMC-7721) is reported as > 64.4 µM and the IC50 (HL-60) is reported as > 64.4 µM. The EC50 [2] was > 368 µM, the IC50 (MCF7) was > 64.4 µM and the IC50 (RAW264.7) was > 64.4 µM. For the same compound, the IC50 (SW480) was > 64.4 µM and the CC50 at 72 h [3] was > 368 µM.
With CC(=O)CC[C@@H](C(C)C)[C@@H]1[C@H]2CCC(=O)[C@H]21 [SANICULAMOID D] the IC50 (A549) was > 64.4 µM, the IC50 (SMMC-7721) was > 64.4 µM and the selectivity ratio [1] was > 2.3. For the same compound, the IC50 (HL-60) was > 64.4 µM, the EC50 [2] was 196 µM and the IC50 (MCF7) was > 64.4 µM. The IC50 (RAW264.7) was > 64.4 µM, the IC50 (SW480) was > 64.4 µM and the CC50 at 72 h [3] was > 450 µM.
Work on Cc1cn([C@H]2C[C@H](N=[N+]=[N-])[C@@H](CO)O2)c(=O)[nH]c1=O [ZIDOVUDINE] yielded a selectivity ratio [1] of 214000, an EC50 [4] of 0.0045 µM and a CC50 at 72 h [3] of 4070 µM.

Source: ChEMBL document CHEMBL1811918, “Sesquiterpene and norsesquiterpene derivatives from Sanicula lamelligera and their biological evaluation” (J Nat Prod, 2011)
